Experimental data as given in publication PMC3873039 (Anti-Cancer Agents in Medicinal Chemistry, 2013).

Legend:
CCRF-CEM [1] = experiment: CellTiter-Glo luminescent cell viability assay; format: cell-based, human; details: 24 h, doses 0, 2, 10, 50, 250, 500 µM, p<0.05
In short: (§1)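 Cells grown in RPMI 1640 with 10% FBS, 1.5 mM L-glutamine and penicillin/streptomycin at 37 °C, 5% CO2. Seeded at 2.5 x 10³ cells/well and exposed 24 h to ethanol-dissolved test compound (0, 2, 10, 50, 250, 500 µM) with 0.1% ethanol vehicle. ATP luminescence normalized to vehicle (100%). IC50 taken from linear regression. Lowest significant dose set by one-way ANOVA/Tukey, p<0.05. Triplicates, three independent experiments.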

MOLT-3 = experiment: CellTiter-Glo luminescent cell viability assay; format: cell-based, human; details: MOLT-3, 24 h, doses 0, 2, 10, 50, 250, 500 µM, p<0.05
In short: as §1

HL60 [2] = experiment: CellTiter-Glo luminescent cell viability assay; format: cell-based, human; details: HL60, 24 h, doses 0, 2, 10, 50, 250, 500 µM, p<0.05
In short: as §1

THP-1 [3] = experiment: CellTiter-Glo luminescent cell viability assay; format: cell-based, human; details: THP-1, 24 h, doses 0, 2, 10, 50, 250, 500 µM, p<0.05
In short: as §1

U937 [4] = experiment: CellTiter-Glo luminescent cell viability assay; format: cell-based, human; details: U937, 24 h, doses 0, 2, 10, 50, 250, 500 µM, p<0.05
In short: as §1

[5] = system: non-tumor cord blood (CD34+) cells; experiment: CellTiter-Glo luminescent cell viability assay; format: cell-based; details: 24 h; for IC50: read-out: IC50 (50% inhibition of cellular proliferation), CD34+ non-tumour control cells, 24 h treatment; for The lowest dose of polyphenols at which there was a significant inhibition of cell proliferation compared to the vehicle control: CD34+ non-tumour control cells, doses 0, 2, 10, 50, 250, 500 µM, p<0.05
In short: as §1

JURKAT [6] = experiment: Cell cycle analysis, propidium iodide flow cytometry; format: cell-based, human; details: IC50 dose, 24 h, p<0.05
In short: (§2)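 Seeded at 0.5 x 10^6 cells per well in 12-well plates and treated 24 h at the IC50 concentration of each test compound from CellTiter-Glo. Cells were pelleted (400 g, 5 min), PBS-washed and fixed in 80% ethanol overnight at -20 °C. Staining used 50 µg/mL PI plus RNase overnight at 4 °C.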

CCRF-CEM [7] = experiment: as above; format: cell-based, human; details: IC50 dose, 24 h
In short: as §2

K562 [8] = experiment: as above; format: cell-based, human; details: K562, IC50 dose, 24 h
In short: as §2

U937 [9] = experiment: as above; format: cell-based, human; details: U937, IC50 dose, 24 h
In short: as §2

[10] = system: non-tumor progenitor cells (CD34+); experiment: Cell cycle analysis, propidium iodide flow cytometry; format: cell-based; details: 24 h, within the IC50 ranges used to treat the leukemic cell lines
JURKAT [11] = experiment: NucView caspase 3 activity assay by flow cytometry; format: cell-based, human; details: 24 h; for EC50: Homo sapiens, Jurkat, read-out: AP50 (50% induction of apoptosis), Caspase 3 activity assay (C3); for The lowest dose of polyphenols at which there was a significant induction of apoptosis compared to the vehicle control: JURKAT, caspase 3 activity, p<0.05
In short: (§3)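 Seeded at 0.5 x 10⁶ cells/well and treated 24 h, with series of 0–50 or 0–250 µM depending on compound. Normalized to vehicle (0% apoptosis). Mean ± STD, three independent experiments in triplicate. One-way ANOVA/Tukey, p<0.05. AP50 = concentration giving 50% apoptotic cells.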

CCRF-CEM [12] = experiment: NucView caspase 3 activity assay by flow cytometry; format: cell-based, human; details: 24 h; for EC50: Homo sapiens, read-out: AP50 (50% induction of apoptosis), Caspase 3 activity assay (C3); for The lowest dose of polyphenols at which there was a significant induction of apoptosis compared to the vehicle control: caspase 3 activity, p<0.05
In short: as §3

HL60 [13] = experiment: NucView caspase 3 activity assay by flow cytometry; format: cell-based, human; details: for The lowest dose of polyphenols at which there was a significant induction of apoptosis compared to the vehicle control: HL60, caspase 3 activity, 24 h, p<0.05; for EC50: Homo sapiens, HL-60, 24 h, read-out: AP50 (50% induction of apoptosis), Caspase 3 activity assay (C3)
In short: as §3

THP-1 [14] = experiment: NucView caspase 3 activity assay by flow cytometry; format: cell-based, human; details: for EC50: Homo sapiens, THP-1, 24 h, read-out: AP50 (50% induction of apoptosis), Caspase 3 activity assay (C3); for The lowest dose of polyphenols at which there was a significant induction of apoptosis compared to the vehicle control: THP-1, caspase 3 activity, 24 h, p<0.05
In short: as §3

K562 [15] = experiment: NucView caspase 3 activity assay by flow cytometry; format: cell-based, human; details: for EC50: Homo sapiens, K562, 24 h, read-out: AP50 (50% induction of apoptosis), Caspase 3 activity assay (C3); for The lowest dose of polyphenols at which there was a significant induction of apoptosis compared to the vehicle control: K562, caspase 3 activity, 24 h, p<0.05
In short: as §3

U937 [16] = experiment: NucView caspase 3 activity assay by flow cytometry; format: cell-based, human; details: for EC50: Homo sapiens, U-937, 24 h, read-out: AP50 (50% induction of apoptosis), Caspase 3 activity assay (C3); for The lowest dose of polyphenols at which there was a significant induction of apoptosis compared to the vehicle control: U937, caspase 3 activity, 24 h, p<0.05
In short: as §3

non-tumor cells (CD34+) [17] = experiment: NucView caspase 3 activity assay by flow cytometry; format: cell-based; details: 24 h; for EC50: read-out: AP50 (50% induction of apoptosis), Caspase 3 activity assay (C3); for The lowest dose of polyphenols at which there was a significant induction of apoptosis compared to the vehicle control: CD34+ non-tumour control cells, caspase 3 activity, p<0.05
HL60 [18] = experiment: Hoechst 33342 nuclear morphological analysis of apoptosis; format: cell-based; details: Homo sapiens, HL-60, 24 h, read-out: AP50 (50% induction of apoptosis), Hoechst 33342 staining (Hoe)
In short: (§4)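 Seeded at 0.5 x 10⁶ cells/well in 12-well plates and treated 24 h. Cells were pelleted (400 g, 5 min, 4 °C), washed in PBS, fixed in 4% paraformaldehyde, cytospun, air-dried, then stained with 10 μg/ml Hoechst 33342 for 10 min in the dark. Fluorescence microscopy: 200 cells counted, scored by condensed/intense nuclei, shrinkage, blebbing and apoptotic bodies. % apoptotic nuclei calculated. AP50 = concentration giving 50% apoptotic cells.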

THP-1 [19] = experiment: as above; format: cell-based; details: Homo sapiens, THP-1, 24 h, read-out: AP50 (50% induction of apoptosis), Hoechst 33342 staining (Hoe)
In short: as §4

K562 [20] = experiment: as above; format: cell-based; details: Homo sapiens, K562, 24 h, read-out: AP50 (50% induction of apoptosis), Hoechst 33342 staining (Hoe)
In short: as §4

non-tumor cells (CD34+) [21] = experiment: Hoechst 33342 nuclear morphological analysis of apoptosis; format: cell-based; details: 24 h, read-out: AP50 (50% induction of apoptosis), Hoechst 33342 staining (Hoe)
In short: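 CD34+ cells treated 24 h across the IC25–IC50 range, then pelleted (400 g, 4 °C) and fixed in 4% paraformaldehyde/PBS. Cytospins were air-dried and stained with 10 μg/ml Hoechst 33342 for 10 min in the dark, then viewed by fluorescence microscopy. 200 cells were scored per sample as % apoptotic nuclei (shrinkage, blebbing, chromatin condensation, apoptotic bodies). AP50 = concentration giving 50% apoptosis.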

SMILES	The lowest dose of polyphenols at which there was a significant inhibition of cell proliferation compared to the vehicle control (CCRF-CEM [1]) [µM]	The lowest dose of polyphenols at which there was a significant inhibition of cell proliferation compared to the vehicle control (MOLT-3) [µM]	The lowest dose of polyphenols at which there was a significant inhibition of cell proliferation compared to the vehicle control (HL60 [2]) [µM]	The lowest dose of polyphenols at which there was a significant inhibition of cell proliferation compared to the vehicle control (THP-1 [3]) [µM]	The lowest dose of polyphenols at which there was a significant inhibition of cell proliferation compared to the vehicle control (U937 [4]) [µM]	IC50 [5] [µM]	The lowest dose of polyphenols at which there was a significant inhibition of cell proliferation compared to the vehicle control [5] [µM]	Phase of cell cycle accumulation (JURKAT [6])	Cell cycle arrest in non-tumour control cells [10]	EC50 (JURKAT [11]) [µM]	The lowest dose of polyphenols at which there was a significant induction of apoptosis compared to the vehicle control (JURKAT [11]) [µM]	EC50 (CCRF-CEM [12]) [µM]	The lowest dose of polyphenols at which there was a significant induction of apoptosis compared to the vehicle control (CCRF-CEM [12]) [µM]	The lowest dose of polyphenols at which there was a significant induction of apoptosis compared to the vehicle control (HL60 [13]) [µM]	EC50 (HL60 [13]) [µM]	EC50 (THP-1 [14]) [µM]	The lowest dose of polyphenols at which there was a significant induction of apoptosis compared to the vehicle control (THP-1 [14]) [µM]	EC50 (K562 [15]) [µM]	The lowest dose of polyphenols at which there was a significant induction of apoptosis compared to the vehicle control (K562 [15]) [µM]	EC50 (U937 [16]) [µM]	further results
O=c1c(O)c(-c2ccc(O)c(O)c2)oc2cc(O)cc(O)c12 [Quercetin]	2	2	2	2	2	> 500	250	S-phase	No Arrest <50µM	19	2	50	2	10	50	> 50	10	> 50	10	50	Percentage of cells in S phase of cell cycle (significant accumulation) (CCRF-CEM [7]; vehicle control S = 47.2%): S = 51.4%; Percentage of cells in G0/G1 phase of cell cycle (significant accumulation) (K562 [8]; vehicle control G0/G1 = 53.7%): G0/G1=60%; Percentage of cells in G2/M phase of cell cycle (significant accumulation) (U937 [9]; vehicle control G2/M = 19.1%): G2/M =25%; The lowest dose of polyphenols at which there was a significant induction of apoptosis compared to the vehicle control (U937 [16]): 2 µM; EC50 (non-tumor cells (CD34+) [17]): > 50 µM; The lowest dose of polyphenols at which there was a significant induction of apoptosis compared to the vehicle control (non-tumor cells (CD34+) [17]): 50 µM; EC50 (HL60 [18]): 50 µM; EC50 (THP-1 [19]): > 500 µM; EC50 (K562 [20]): 205 µM; EC50 (non-tumor cells (CD34+) [21]): > 500 µM
O=c1cc(-c2ccc(O)cc2)oc2cc(O)cc(O)c12 [Apigenin]	10	50	10	10	10	> 500	500	S-phase	No Arrest ≤250µM	35	50	50	10	50	84	110	10	150	10	45	Percentage of cells in G0/G1 phase of cell cycle (significant accumulation) (CCRF-CEM [7]; vehicle control G0/G1 = 41.9%): G0/G1 =52.2%; Percentage of cells in S phase of cell cycle (significant accumulation) (K562 [8]; vehicle control S = 32.06%): S =50.2%; Percentage of cells in G0/G1 phase of cell cycle (significant accumulation) (U937 [9]; vehicle control G0/G1 = 44.03%): G0/G1 =59%; The lowest dose of polyphenols at which there was a significant induction of apoptosis compared to the vehicle control (U937 [16]): 50 µM; EC50 (non-tumor cells (CD34+) [17]): > 250 µM; The lowest dose of polyphenols at which there was a significant induction of apoptosis compared to the vehicle control (non-tumor cells (CD34+) [17]): 250 µM; EC50 (HL60 [18]): 129 µM; EC50 (THP-1 [19]): 220 µM; EC50 (K562 [20]): 190 µM; EC50 (non-tumor cells (CD34+) [21]): > 500 µM
